For 14 molecules, GI50, Activity and IC50 results are on record in ChEMBL document CHEMBL1155097, “T-type Ca2+ channel blockers suppress the growth of human cancer cells” (Bioorg Med Chem Lett, 2008).

For one series, the system named is A549. Briefly: Growth inhibition of human A549 cells after 72 hrs by SRB assay. In kind it is functional. The conditions noted are these: A549, 72 h. In outline:
(§1)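 Cells seeded in 96-well plates, in exponential growth at time of sample addition; various concentrations added in triplicate, 37 °C, 5% CO2, 72 h. Fixed with formalin 30 min at room temperature, tap-water washed, stained with 0.4% SRB 30 min, washed with 1% acetic acid, dye solubilized in 10 mM unbuffered Tris base; OD at 520 nm. GI50 from dose–response curve, three independent experiments.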

The subject of the next series is DU-145. Briefly: Growth inhibition of human DU145 cells after 72 hrs by SRB assay. In kind it is functional. The conditions noted are these: DU-145, 72 h. In outline: as §1
Another series relates to HT-29. Briefly: Growth inhibition of human HT29 cells after 72 hrs by SRB assay. In kind it is functional. The conditions noted are these: HT-29, 72 h. In outline: as §1
In a further series the test system is SK-MEL-2. Briefly: Growth inhibition of human SK-MEL-2 cells after 72 hrs by SRB assay. The conditions noted are these: SK-MEL-2, 72 h. In kind it is functional. In outline:
as §1

In a further series the test system is SK-OV-3. The series can be described thus: Growth inhibition of human SKOV3 cells after 72 hrs by SRB assay. In kind it is functional. The conditions noted are these: SK-OV-3, 72 h. In outline: as §1
Background: In SRB staining, fixed cells bind dye roughly in proportion to their protein.

The next series concerns Mus musculus. The series can be described thus: Acute toxicity in ICR CD1 mouse assessed as mortality at 1000 mg/kg, po after 5 days. Details: dose 1000 mg/kg, route oral. The conditions noted are these: in vivo, 120 h. In kind it is organism-based. Put shortly: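 Single oral dose given as a corn oil mixture to two CD-1 (ICR) mice, with mortality monitored over 5 days.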

Series [1] deals with Voltage-dependent T-type calcium channel subunit alpha-1G (Homo sapiens, UniProt O43497). Briefly: Inhibition of T-type calcium channel Cav3.1 alpha1G expressed in HEK293 cells by whole cell patch-clamp method. In kind it is cell-based. Put shortly:
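HEK293 stably coexpressing Cav3.1 (alpha1G) and Kir2.1; whole-cell recording, 3–4 MΩ electrodes. Internal (mM): 130 KCl, 11 EGTA, 5 Mg-ATP, 10 HEPES, pH 7.4. External (mM): 140 NaCl, 2 CaCl2, 10 HEPES, 10 glucose, pH 7.4. Currents evoked every 15 s by 50 ms step from −100 to −30 mV. IC50 for peak-current inhibition fitted from dose–response curves, three independent experiments.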

Voltage-dependent T-type calcium channel subunit alpha-1G, sequence (O43497 whole entry): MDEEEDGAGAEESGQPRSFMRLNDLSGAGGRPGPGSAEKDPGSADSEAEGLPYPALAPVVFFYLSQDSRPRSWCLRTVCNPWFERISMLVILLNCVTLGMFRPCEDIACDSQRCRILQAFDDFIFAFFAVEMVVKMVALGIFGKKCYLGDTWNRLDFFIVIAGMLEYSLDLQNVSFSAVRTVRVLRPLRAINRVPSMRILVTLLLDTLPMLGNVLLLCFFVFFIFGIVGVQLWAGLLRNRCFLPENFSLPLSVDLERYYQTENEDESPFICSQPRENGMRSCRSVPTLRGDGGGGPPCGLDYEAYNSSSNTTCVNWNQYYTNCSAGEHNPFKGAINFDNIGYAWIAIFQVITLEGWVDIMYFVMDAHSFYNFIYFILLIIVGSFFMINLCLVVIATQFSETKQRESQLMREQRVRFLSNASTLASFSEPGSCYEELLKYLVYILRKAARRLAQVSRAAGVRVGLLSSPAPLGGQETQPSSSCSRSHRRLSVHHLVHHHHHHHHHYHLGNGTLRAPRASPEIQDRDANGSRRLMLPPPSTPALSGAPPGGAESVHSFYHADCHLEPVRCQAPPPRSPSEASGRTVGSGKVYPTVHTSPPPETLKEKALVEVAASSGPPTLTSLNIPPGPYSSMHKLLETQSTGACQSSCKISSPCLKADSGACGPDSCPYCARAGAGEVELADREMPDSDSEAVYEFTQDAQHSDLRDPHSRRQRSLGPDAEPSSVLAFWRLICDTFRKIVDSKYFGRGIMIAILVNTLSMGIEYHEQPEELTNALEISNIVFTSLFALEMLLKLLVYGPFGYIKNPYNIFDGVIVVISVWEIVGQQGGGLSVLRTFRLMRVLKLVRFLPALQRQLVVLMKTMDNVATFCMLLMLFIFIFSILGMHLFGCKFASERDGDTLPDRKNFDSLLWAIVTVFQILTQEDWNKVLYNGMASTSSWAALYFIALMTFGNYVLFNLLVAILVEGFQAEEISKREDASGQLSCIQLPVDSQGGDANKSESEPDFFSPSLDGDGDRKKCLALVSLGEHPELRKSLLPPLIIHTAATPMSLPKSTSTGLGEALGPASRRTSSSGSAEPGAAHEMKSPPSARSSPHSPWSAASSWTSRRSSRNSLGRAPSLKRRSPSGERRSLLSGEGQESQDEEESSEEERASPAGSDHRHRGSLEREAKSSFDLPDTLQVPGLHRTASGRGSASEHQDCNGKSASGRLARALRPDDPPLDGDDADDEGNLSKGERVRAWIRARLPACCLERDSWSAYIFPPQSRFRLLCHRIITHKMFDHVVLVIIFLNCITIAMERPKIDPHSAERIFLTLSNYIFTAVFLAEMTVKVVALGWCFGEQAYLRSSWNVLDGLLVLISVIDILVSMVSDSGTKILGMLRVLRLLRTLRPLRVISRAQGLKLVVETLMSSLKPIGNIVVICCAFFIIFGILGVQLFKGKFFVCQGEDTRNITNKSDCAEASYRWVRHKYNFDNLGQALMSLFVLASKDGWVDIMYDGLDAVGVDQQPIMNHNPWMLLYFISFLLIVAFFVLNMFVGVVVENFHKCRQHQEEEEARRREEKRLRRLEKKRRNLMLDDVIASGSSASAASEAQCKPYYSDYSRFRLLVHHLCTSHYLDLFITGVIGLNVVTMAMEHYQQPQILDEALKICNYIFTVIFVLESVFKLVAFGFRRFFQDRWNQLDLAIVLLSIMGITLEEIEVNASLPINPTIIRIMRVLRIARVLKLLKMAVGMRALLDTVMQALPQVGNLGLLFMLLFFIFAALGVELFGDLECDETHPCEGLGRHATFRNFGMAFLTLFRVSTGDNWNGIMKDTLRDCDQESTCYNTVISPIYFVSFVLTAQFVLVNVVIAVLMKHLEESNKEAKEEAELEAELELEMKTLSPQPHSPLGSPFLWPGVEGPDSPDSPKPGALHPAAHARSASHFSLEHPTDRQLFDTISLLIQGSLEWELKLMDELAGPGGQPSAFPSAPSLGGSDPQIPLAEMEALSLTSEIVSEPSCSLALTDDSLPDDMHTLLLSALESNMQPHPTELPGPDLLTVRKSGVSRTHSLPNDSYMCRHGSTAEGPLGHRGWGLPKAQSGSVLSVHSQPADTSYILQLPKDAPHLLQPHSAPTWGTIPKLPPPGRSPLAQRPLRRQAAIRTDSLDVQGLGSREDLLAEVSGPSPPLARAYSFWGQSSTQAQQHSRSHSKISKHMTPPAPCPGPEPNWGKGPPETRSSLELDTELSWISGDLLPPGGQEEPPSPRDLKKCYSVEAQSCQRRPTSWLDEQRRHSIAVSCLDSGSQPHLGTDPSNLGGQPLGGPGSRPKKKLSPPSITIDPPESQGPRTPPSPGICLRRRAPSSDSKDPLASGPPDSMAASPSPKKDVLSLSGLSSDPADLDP

Regarding `COC(=O)CC1c2ccccc2N=C(Nc2ccc(-c3ccccc3)cc2)N1CCCCCN` (stereo unspecified), the GI50 stood at 2.9 µM with A549; 4.09 µM in the series on DU-145; 1.08 µM in the series on HT-29; 1.8 µM with SK-MEL-2; 3.99 µM in the series with SK-OV-3.
The corresponding values for `COC(=O)CC1c2ccccc2N=C(NCCCCCNC(=O)OC(C)(C)C)N1c1ccc(-c2ccccc2)cc1` (stereo unspecified) are 3.83 µM, 3.83 µM, 2.08 µM, 4.31 µM and 4.61 µM.
For `CN(CCCCCN1CCCC1)C1=Nc2ccccc2C(CC(=O)NCc2ccccc2)N1c1ccc(-c2ccccc2)cc1` (stereo unspecified) the same measures were 0.87 µM, 2.49 µM, 0.61 µM, 0.69 µM and 2.76 µM.
For `O=C(CC1c2ccccc2N=C(N2CCCCC2)N1c1ccccc1)NCc1ccc(NS(=O)(=O)c2ccc(F)cc2)cc1` (stereo unspecified) the same measures were 1.93 µM, 1.71 µM, 1.71 µM, 1.73 µM and 1.95 µM.
For the molecule `CC(C)(C)OC(=O)NCCCCCN1C(Nc2ccc(-c3ccccc3)cc2)=Nc2ccccc2C1CC(=O)NCc1ccccc1` (stereo unspecified), the GI50 came to 1.87 µM in the series on A549; 1.79 µM in the series with DU-145; 1.7 µM with HT-29; 1.59 µM in the series with SK-MEL-2; 2.01 µM in the series with SK-OV-3.
Turning to `CN(C)CCCCCN(C)C1=Nc2ccccc2C(CC(=O)NCc2ccccc2)N1c1ccc(-c2ccccc2)cc1` (stereo unspecified), the GI50 with A549 turned out to be 0.17 µM; with DU-145, 0.19 µM; in the series with HT-29 it was 0.04 µM; in the series on SK-MEL-2, 0.48 µM; in the series on SK-OV-3 it was 0.66 µM. The Activity entry in the series on Mus musculus is reported as “Non-toxic”.
As for `COC(=O)CC1c2ccccc2N=C(N(C)CCCCCN(C)C)N1c1ccc(-c2ccccc2)cc1` (stereo unspecified), the GI50 with A549 came out at 1.77 µM; in the series with DU-145, 1.78 µM; in the series with HT-29 it was 0.52 µM; in the series on SK-MEL-2, 1.91 µM; in the series on SK-OV-3, 1.95 µM.
`CN(C)C1=Nc2ccccc2C(CC(=O)NCc2ccc([N+](=O)[O-])cc2)N1c1ccccc1` (stereo unspecified): the GI50 with A549 was > 100 µM; in the series on DU-145, > 100 µM; in the series on HT-29 it was 22.3 µM; with SK-MEL-2, 31.6 µM; in the series on SK-OV-3 it was > 100 µM. For the same molecule, the IC50 in series [1] was 0.35 µM.
As for `CN(C)C1=Nc2ccccc2C(CC(=O)NCc2ccc(N)cc2)N1c1ccccc1` (stereo unspecified), the GI50 is > 100 µM with A549; > 100 µM in the series with DU-145; 28.3 µM with HT-29; 44 µM in the series on SK-MEL-2; > 100 µM in the series with SK-OV-3. The IC50 in series [1] was found to be 0.38 µM.
With `Cc1ccc(S(=O)(=O)Nc2ccc(CNC(=O)CC3c4ccccc4N=C(N(C)C)N3c3ccccc3)cc2)cc1` (stereo unspecified), the GI50 is 14.3 µM with A549; 6.52 µM with DU-145; 3.15 µM with HT-29; 8.53 µM with SK-MEL-2; 15.6 µM in the series with SK-OV-3. Besides, the IC50 in series [1] turned out to be 0.63 µM.
Turning to `CCN1C(N2CCCCC2)=Nc2ccccc2C1CC(=O)NCc1ccc(NS(=O)(=O)c2ccc(F)cc2)cc1` (stereo unspecified), the GI50 was 24.5 µM in the series with A549; 17.2 µM in the series with DU-145; 13.9 µM in the series on HT-29; 17 µM with SK-MEL-2; 26.1 µM in the series on SK-OV-3. Moreover, the IC50 in series [1] amounted to 1.04 µM.
Turning to `CC(C)(C)OC(=O)NCCCCCNC1=Nc2ccccc2C(CC(=O)NCc2ccccc2)N1c1ccccc1` (stereo unspecified), the concentration for 50% growth inhibition (GI50) in the series with A549 turned out to be 7.74 µM; in the series with DU-145, 4.26 µM; with HT-29 it was 3.18 µM; in the series on SK-MEL-2, 2.02 µM; in the series on SK-OV-3, 7.18 µM. In addition, in series [1], the IC50 is 0.57 µM.
Take `CC(C)(C)OC(=O)NCCCCCNC1=Nc2ccccc2C(CC(=O)NCc2ccccc2)N1c1ccc(-c2ccccc2)cc1` (stereo unspecified): the GI50 in the series on A549 came out at 1.83 µM; in the series with DU-145, 1.64 µM; with HT-29 it was 1.67 µM; in the series with SK-MEL-2, 1.48 µM; in the series with SK-OV-3, 1.61 µM.
Regarding `COc1cccc2c1C(=O)c1c(O)c3c(c(O)c1C2=O)C[C@@](O)(C(=O)CO)C[C@@H]3O[C@H]1C[C@H](N)[C@H](O)[C@H](C)O1` (stereo in doubt) [DOXORUBICIN], the concentration for 50% growth inhibition (GI50) with A549 came out at 0.16 µM; in the series with DU-145 it was 0.06 µM; in the series with HT-29, 0.21 µM; with SK-MEL-2, 0.11 µM; in the series with SK-OV-3, 0.12 µM.

Broadly, the GI50 is the concentration giving 50% growth inhibition. Low values mean more potent growth inhibition, high ones less potent growth inhibition. Usually IC50 stands for the concentration at which inhibition is half-maximal.
